Measured values taken from ChEMBL document CHEMBL1765024, “Fluorescent cyclin-dependent kinase inhibitors block the proliferation of human breast cancer cells” (Bioorg Med Chem, 2011).
Active and inactive are the calls of the source. The rule behind the calls is not given here.

Experiments:
[1] = test system: MDA-MB-231; test: Cell cycle arrest in human MDA-MB-231 cells assessed as accumulation at G2/M phase at 5 to 10 uM after 24 hrs using propidium iodide staining by flow cytometry; format: functional, cell-based
In short: (§1)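 Asynchronous cells were treated with 5 or 10 µM compound or DMSO for 24 h (also 16 and 40 h). They were trypsinized, washed in PBS and fixed/permeabilized in 70% ethanol. Staining was with RNase and propidium iodide for 30 min in the dark at room temperature, followed by flow cytometry. Phase percentages are given minus DMSO control; mean of triplicates.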

[2] = test system: MCF7; test: Antiproliferative activity against human MCF7 cells expressing estrogen receptor after 72 hrs by WST-1 assay; format: functional, cell-based; conditions: MCF7, 72 h
In short: (§2)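 MCF-7 and its P-glycoprotein-overexpressing MDR subline CL 10.3 were grown in DMEM with 10% heat-inactivated FBS. Compounds in DMSO were serially diluted in medium and given to cells for 72 h. Read-out was WST-1 reduction (450 nm, 630 nm reference). IC50 interpolated from log concentration versus fraction surviving; mean (SEM) of triplicates. Ratio is CL 10.3 IC50 over MCF-7 IC50.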

[3] = Antiproliferative activity against human CL 10.3 cells expressing p-glycoprotein after 72 hrs by WST-1 assay; format: functional, cell-based; in short: as §2
[4] = test system: MDA-MB-231; test: Drug uptake in human MDA-MB-231 cell cytoplasm at 10 uM after 3 to 24 hrs using propidium iodide staining by two-photon confocal microscopy; format: ADME, cell-based; conditions: mda-mb-231, 10 µM
[5] = test system: MDA-MB-231; test: Induction of apoptosis in human MDA-MB-231 cells assessed as decrease in caspase 7 protein level at 10 uM after 48 hrs by Western blotting; format: functional, cell-based
[6] = test system: MDA-MB-231; test: Cell cycle arrest in human MDA-MB-231 cells assessed as accumulation at G2/M phase treated at 5 uM for 24 hrs measured after drug washout following 48 hrs growth recovery using propidium iodide staining by flow cytometry; format: functional, cell-based
In short: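 Exponentially growing cells exposed 24 h, then held a further 48 h in compound-free medium. Cells trypsinized, pelleted, PBS-washed, permeabilized in 70% ethanol, stained 30 min in the dark at room temperature with PI plus RNase, and analysed by flow cytometry. Phase percentages given after subtracting untreated control. Mean of triplicate experiments.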

[7] = test system: MCF7; test: Induction of apoptosis in human MCF7 cells assessed as necrotic cells at 10 uM after 24 hrs using annexinV-propidium iodide staining by flow cytometry (reference value: 12.09%); format: functional
[8] = test system: MDA-MB-231; test: Induction of apoptosis in human MDA-MB-231 cells assessed as decrease in caspase 3 protein level at 10 uM after 48 hrs by Western blotting; format: functional, cell-based
[9] = target: Cyclin-dependent kinase 5/CDK5 activator 1 (Homo sapiens) (UniProt Q00535+Q15078); conditions: at 0.1 µM
Sequence of Cyclin-dependent kinase 5/CDK5 activator 1 (Homo sapiens) (Q00535 whole entry): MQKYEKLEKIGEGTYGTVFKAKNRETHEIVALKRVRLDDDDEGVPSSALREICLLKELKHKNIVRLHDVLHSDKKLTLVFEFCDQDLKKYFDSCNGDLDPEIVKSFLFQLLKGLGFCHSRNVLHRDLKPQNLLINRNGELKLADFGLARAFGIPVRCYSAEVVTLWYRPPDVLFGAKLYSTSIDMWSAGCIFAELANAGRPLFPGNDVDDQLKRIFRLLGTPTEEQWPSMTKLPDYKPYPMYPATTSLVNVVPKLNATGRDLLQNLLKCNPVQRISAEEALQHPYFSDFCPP
Sequence of Cyclin-dependent kinase 5/CDK5 activator 1 (Homo sapiens) (Q15078 99-307 partner limits assumed): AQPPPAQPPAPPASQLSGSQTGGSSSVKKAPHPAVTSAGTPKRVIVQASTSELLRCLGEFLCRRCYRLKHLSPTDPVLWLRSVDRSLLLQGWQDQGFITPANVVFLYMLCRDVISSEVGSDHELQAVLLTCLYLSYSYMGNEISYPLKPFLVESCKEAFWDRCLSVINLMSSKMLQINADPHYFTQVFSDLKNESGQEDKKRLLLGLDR

[10] = test system: MCF7; test: Cell cycle arrest in human MCF7 cells assessed as accumulation at G2/M phase at 5 to 10 uM after 24 hrs using propidium iodide staining by flow cytometry; format: functional, cell-based; in short: as §1
[11] = test system: MDA-MB-231; test: Induction of apoptosis in human MDA-MB-231 cells assessed as reduction of cdc2 phosphorylation at Y15 regulatory site at 10 uM by Western blot analysis; format: functional, cell-based; conditions: TDE = time-dependent effect
In short: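 MDA-MB-231 cells were treated with 10 µM compound for 1, 3, 6, 12 and 24 h and lysed. Equal protein was resolved by 10% SDS–PAGE and immunoblotted for phospho-cdc2 (T161, Y15), cdc2 and cyclin B, with actin as loading standard and ECL detection.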

[12] = test system: MDA-MB-231; test: Cell cycle arrest in human MDA-MB-231 cells assessed as accumulation at sup G1 phase at 5 to 10 uM after 24 hrs using propidium iodide staining by flow cytometry; format: functional, cell-based; in short: as §1
[13] = test system: MCF7; test: Induction of apoptosis in human MCF7 cells assessed as viable cells at 10 uM after 24 hrs using annexinV-propidium iodide staining by flow cytometry (reference value: 70.32%); format: functional; conditions: MCF7, 24 h, read-out: Activity
[14] = test system: MDA-MB-231; test: Induction of apoptosis in human MDA-MB-231 cells assessed as decrease in cell number at 10 uM after 48 hrs using propidium iodide staining by confocal microscopic analysis; format: functional, cell-based
[15] = test system: MDA-MB-231; test: Induction of apoptosis in human MDA-MB-231 cells assessed as induction of PARP cleavage at 10 uM after 48 hrs by Western blotting; format: functional, cell-based
In short: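 MDA-MB-231 cells were treated with vehicle or 10 µM compound for 48 h (and 72 h). Lysates were cleared and protein measured by BCA. Equal protein was run on 10% SDS–PAGE and transferred to PVDF, blocked in 5% milk overnight, and probed 2 h with anti-Bcl-2, Bax or PARP. HRP secondary was applied for 1 h, with ECL detection.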

IC50 [2]: 4.5 µM
Activity [4]: Active
inhibition [9]: 75%
Structure (SMILES): CC(C)[C@H](CO)Nc1nc(Nc2ccc(C(=O)NCCNS(=O)(=O)c3cccc4c(N(C)C)cccc34)c(Cl)c2)c2ncn(C(C)C)c2n1
Activity [1]: Active
IC50 [3]: 44.1 µM
Activity [5]: Active
Activity [6]: Active
Activity [7]: 17.15%
Activity [8]: Active
Activity [10]: Active
inhibition [11]: tde
Activity [12]: Active
viability at 10 µM [13]: 48.9%
Activity [14]: Active
Activity [15]: Active
